The results in this text go back to PubChem BioAssay AID624466 (The Scripps Research Institute Molecular Screening Center, 2012).

Screen size: about 360,000 compounds; about 5,400 (1.5%) were called active.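 How the source made its calls: active means inhibition above a per-plate cutoff, the mean inhibition of test compounds on that plate plus 3 SD (cut at about 49% in these data); inactive means the rest.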 The sample as a whole holds a higher share of actives than the screen did.

The target in this assay is Trace amine-associated receptor 1 (Homo sapiens) (UniProt Q96RJ0). Kind of assay: human TAAR1 antagonists, primary screen, Fluo-8 calcium fluorescence, CHO RD-HGA16 cells (AID 624466).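 Further: 0% = DMSO plus EC80 beta-PEA response and 100% = DMSO alone without agonist.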 To be noted: CHO RD-HGA16 TAAR1, Fluo-8 calcium fluorescence, antagonist; at 3 µM; stronger effect = higher value. The gist of the method: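 Material: RD-HGA16 CHO cells with stable hTAAR1 and Gα16; Dosing: single nominal final test compound concentration of 3 µM; Schedule: seeding 17-24 h prior, 75-min 37 °C, 30-min RT dye loading; Detection: kinetic Fluo-8 calcium fluorescence measurement; Measure: % inhibition from peak post-agonist over basal fluorescence ratio; Benchmarks: vehicle and agonist controls.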
Trace amine-associated receptor 1 (Homo sapiens), sequence (Q96RJ0 whole entry, looked up): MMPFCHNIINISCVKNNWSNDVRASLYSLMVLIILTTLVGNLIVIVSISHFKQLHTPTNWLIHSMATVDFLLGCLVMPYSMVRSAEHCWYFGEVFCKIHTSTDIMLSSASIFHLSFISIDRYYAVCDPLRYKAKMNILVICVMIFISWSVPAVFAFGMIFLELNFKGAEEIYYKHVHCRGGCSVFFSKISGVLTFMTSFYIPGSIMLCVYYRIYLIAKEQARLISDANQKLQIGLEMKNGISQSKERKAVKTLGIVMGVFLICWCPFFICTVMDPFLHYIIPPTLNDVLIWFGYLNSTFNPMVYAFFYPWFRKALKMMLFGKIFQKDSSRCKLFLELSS
For `CCOC(=O)C1=C(c2ccccc2)O/C(=C(/C(=O)OC)C(F)(F)F)S1`, the inhibition (commonly the change of the read-out against control, counted positive when it falls) was -4.35% (inactive).

`CCCCn1nnnc1C1(C)CCC(=O)N1Cc1ccc(OC)c(OC)c1` (stereo unspecified): the inhibition was -1.16% (inactive).

Consider `O=C(c1ccccc1)c1ccc(OC(=O)N2CCCC2)cc1`, for which the inhibition is 0.6% (inactive).

Take `CN1CCN(CCC(=O)N/N=C/C=C2\N(C)c3ccccc3C2(C)C)CC1`: the inhibition was 28.4% (inactive).

Consider `O=C(Nc1ccc(F)cc1)C(CCc1ccccc1)N1CCN(CC(=O)N2CCCC2)CC1` (stereo unspecified), for which the inhibition was 4.42% (inactive).

On to `COC(=O)C1=C(C)N(Cc2cccc(C(F)(F)F)c2)C(=NCc2ccccc2)NC1c1ccc(Cl)cc1` (stereo unspecified), for which the inhibition was 46% (inactive).

Turning to `COc1cccc(CNC(=O)[C@H]2CCCN2C(=O)[C@H]2CCCN2C(=O)C2CCCCC2)c1`, the inhibition is -16.5% (inactive).

With `COc1cccc(/C=N/Nc2cc(C)nc(-c3ccccc3O)n2)c1O`, the inhibition was 64.5% (active).

As for `COc1cc(/C=N\NC(=O)c2nonc2N)c(OC)cc1Br`, the inhibition was -10.8% (inactive).

Take `COCCNC(=O)c1cc2c(Br)ccc(Br)c2nc1N`: the inhibition was -4.31% (inactive).

With `O=C(Nc1ccccc1)N1CCN(C2c3ccccc3-c3ccccc32)CC1`, the inhibition is 3.75% (inactive).

On to `CCC(c1nnnn1Cc1ccco1)N(Cc1cc2cc(OC)ccc2[nH]c1=O)C1CCCCC1` (stereo unspecified), for which the inhibition is -35.8% (inactive).

Turning to `CC(=NNC(=O)c1ccc2nc[nH]c2c1)c1ccc(Br)cc1`, the inhibition was 51.9% (active).

Regarding `COc1ccc(CCNC(=O)C(=O)NCC2OCCN2S(=O)(=O)c2ccc(F)cc2)cc1OC` (stereo unspecified), the inhibition is -12% (inactive).

Consider `CCN(CC(=O)Nc1ccc2c(c1)OCO2)S(=O)(=O)c1ccccc1`, for which the inhibition was 7.44% (inactive).

In the case of `Cc1ccc(-c2nn(-c3ccccc3)cc2C(=O)Nc2cccc(S(=O)(=O)N3CCOCC3)c2)cc1`, the inhibition is 11% (inactive).

`CN=C(NC#N)NCCSCc1nc[nH]c1C`: the inhibition was -15.6% (inactive).

`Nc1[nH]c(C(=O)c2ccccc2)c(-c2ccc(Cl)cc2Cl)c1C(=O)c1ccccc1`: the inhibition is -37.8% (inactive).

Regarding `NC(=O)c1nsc(C(=O)N(CC(=O)NCc2ccc(F)cc2)Cc2ccco2)c1N`, the inhibition is 10.2% (inactive).

As for `Cc1cccc(C)c1NC(=O)C(c1cccc(F)c1)N1CCN(C)CC1` (stereo unspecified), the inhibition is -12.4% (inactive).

With `O=C(NNC(=O)c1ccccc1O)c1ccccc1O`, the inhibition is -13.5% (inactive).

`COC(=O)C1(C(=O)OC)C/C=C\CN(S(=O)(=O)c2ccccc2[N+](=O)[O-])CCC1`: the inhibition is -2.45% (inactive).

Regarding `CCOc1ccc(-c2cc(C(=O)N/N=C/c3ccc(O)cc3)c3ccccc3n2)cc1`, the inhibition is 0.39% (inactive).

Consider `COc1ccc(Cl)cc1NC(=O)CN(C)C(=O)c1ccc2n[nH]nc2c1`, for which the inhibition is -6.92% (inactive).

`CCN(CC)CCCC(C)n1c2nc(=O)[nH]c(=O)c-2nc2cc(Cl)ccc21` (stereo unspecified): the inhibition is 72% (active).

In the case of `COC(=O)c1cc(NC(=O)c2cc(C(C)(C)C)nn2Cc2cccc(C)c2)ccc1N1CCOCC1`, the inhibition is 50.4% (active).

For `Cc1ccccc1C(=O)N[C@H](C(=O)N1CCC[C@H]1C(=O)NCc1ccccc1)C(C)C`, the inhibition is 14.4% (inactive).

Take `COc1cccc(CNc2nc(NCc3ccccc3OC)nc3ccsc23)c1`: the inhibition was 36.8% (inactive).

For `Clc1ccc(Nc2ncnc3c2nnn3Cc2ccccc2)cc1`, the inhibition is 59.2% (active).

For the compound `CN(C(=O)COC(=O)CCCc1c[nH]c2ccccc12)c1c(N)n(Cc2ccccc2)c(=O)[nH]c1=O`, the inhibition was 2.09% (inactive).

As for `Cc1cc(Br)ccc1NC(=O)c1cnc(N2CCN(c3ccccn3)CC2)c2ccccc12`, the inhibition is 67.1% (active).

As for `COc1cc(C(=O)OC(C)C(=O)NCC2CCCCC2)cc(NC(=O)c2ccco2)c1OC` (stereo unspecified), the inhibition was -4.96% (inactive).

For `CC(C)(C)c1ccc(NC(=O)COC(=O)CCc2nc3ccccc3c(=O)[nH]2)cc1`, the inhibition was 6.51% (inactive).

For `Cc1ccc2cccc(OCCCOc3ccccc3CO)c2n1`, the inhibition was 49.6% (active).

For the compound `Nc1nc2c(ncn2[C@@H]2O[C@H](C(=O)N[C@@H](Cc3ccccc3)C(=O)NCc3ccccc3)[C@@H](O)[C@H]2O)c(=O)[nH]1`, the inhibition is -6.97% (inactive).

Regarding `CCc1nnc(NC(=O)CSc2nnnn2-c2cccc(C(C)=O)c2)s1`, the inhibition was -22.1% (inactive).

In the case of `COc1cc(OC)c2c(c1)OC(=O)CC2c1cc(OC)c(OC)c(OC)c1` (stereo unspecified), the inhibition was -6.82% (inactive).

For the compound `COC(=O)C[C@@H]1C=C[C@@H](NC(=O)c2ccc3c(c2)OCO3)[C@@H](CO)O1`, the inhibition is 8.18% (inactive).

Turning to `COC(=O)c1ccc(C23CC4(C2)[C@H](CN(Cc2cccnc2)[C@@H]4c2ccccc2)C3c2ccc(Cl)nc2)cc1` (stereo partly specified), the inhibition is 34.6% (inactive).

With `CC(=O)n1cc([C@@H]2C=C(C(=O)N3CCN(Cc4ccc5c(c4)OCO5)CC3)O[C@H](OCc3ccc(CO)cc3)C2)c2ccccc21`, the inhibition was 49.4% (active).

In the case of `Cc1ccccc1N/C(SCc1ccc(Cl)cc1)=C(/C#N)C(N)=O`, the inhibition is -9.21% (inactive).

In the case of `COCCCn1cc(CN2CC(N(C)C)CS2(=O)=O)nn1` (stereo unspecified), the inhibition is -29.3% (inactive).

Turning to `O=C1NC[C@H](CCCCN2C[C@H](Cc3ccc(O)cc3)N(CC3CCCCC3)C(=O)C2=O)N(CCc2ccccc2)C1=O`, the inhibition is 7.35% (inactive).

`COc1ccc(OCCNC(=O)c2cc(C3CC3)nc3c2cnn3C(C)C)cc1`: the inhibition is 48.8% (active).

For the compound `Cc1cc(C)n2c(NCc3ccccc3)c(CC(C)C)nc2n1`, the inhibition is -31.3% (inactive).

`COC(=O)[C@@]12C[C@@H](CC(=O)N3CCC(c4ccccc4)CC3)C(=O)N(Cc3ccccc3)C1=CCC(C)(C)C2`: the inhibition was -13.1% (inactive).

Take `COC(=O)[C@@]12C[C@@H](CC(=O)NCCCCc3ccccc3)C(=O)N(CCc3ccc(OC)c(OC)c3)C1=CCC(C)(C)C2`: the inhibition is 22.4% (inactive).

Regarding `CN1CCCc2nc(-c3ccccc3)ccc21`, the inhibition was -0.46% (inactive).

As to `COc1ccccc1NS(=O)(=O)c1ccc(C(=O)N2CCN(c3ccccc3O)CC2)cc1`, the inhibition is 58.1% (active).

Regarding `COC(=O)c1ccc(CN2C(=O)[C@]3(OCCC=C[C@H]3C)c3c(Br)cccc32)cc1`, the inhibition is -17.5% (inactive).

Turning to `O=C(CSc1nnc(-c2ccco2)o1)NCC(=O)c1ccccc1`, the inhibition was -36% (inactive).

For `CC1=NOC(=O)/C1=C\c1ccccc1`, the inhibition is -15% (inactive).

With `COc1ccc(-n2nc(C(=O)NCC(=O)N3CCC(C(N)=O)CC3)c3ccccc3c2=O)cc1OC`, the inhibition is 1.2% (inactive).

On to `CCOc1ccc(Nc2nc(Cl)nc(N3CCN(c4ccc(OC)cc4)CC3)n2)cc1`, for which the inhibition was 56.5% (active).

Consider `C=CCn1c(SCC(=O)CC(=O)OCC)nc2cc(C(=O)N3CCC(C(N)=O)CC3)ccc2c1=O`, for which the inhibition was -12.6% (inactive).

`O=C(c1ccc2ccccc2n1)N1CCN(c2ccccc2Cl)CC1`: the inhibition is 20.4% (inactive).
